Measurements from ChEMBL document CHEMBL4819027, “Design, synthesis and biological evaluation of novel 2-(4-(1H-indazol-6-yl)-1H-pyrazol-1-yl)acetamide derivatives as potent VEGFR-2 inhibitors” (Eur J Med Chem, 2021).

Legend:
[1] = target: Vascular endothelial growth factor receptor 2 (Homo sapiens, UniProt P35968); test: Inhibition of VEGFR2 (unknown origin) incubated for 10 mins followed by kinase substrate addition and measured after 30 mins by caliper mobility shift assay
HT-29 = test: Antiproliferative activity against human HT-29 cells assessed as cell growth inhibition after 72 hrs by MTT assay; type: functional, cell-based; details: HT-29, 72 h
Method in brief: (§1)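 Log-phase cells were seeded at 5 × 10³ per well and attached 24 h. HT-29 and GES-1 were grown in DMEM-based medium, A549/HepG2/HGC-27 in RPMI-1640, HUVEC in ECM with ECGS; all media had 10% FBS. Cells were exposed to graded compound concentrations for 72 h at 37 °C. MTT (5 mg/mL stock) was added for 4 h, formazan dissolved in DMSO, and A490 read. IC50 was obtained by nonlinear sigmoidal regression; mean ± S.E. of three experiments.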

A549 = test: Antiproliferative activity against human A549 cells assessed as cell growth inhibition after 72 hrs by MTT assay; type: functional, cell-based; details: A549, 72 h; method in brief: as §1
HepG2 = test: Antiproliferative activity against human HepG2 cells assessed as cell growth inhibition after 72 hrs by MTT assay; type: functional, cell-based; details: HepG2, 72 h; method in brief: as §1
HGC-27 = test: Antiproliferative activity against human HGC-27 cells assessed as cell growth inhibition after 72 hrs by MTT assay; type: functional, cell-based; details: HGC-27, 72 h; method in brief: as §1
HUVEC = test: Cytotoxicity against human HUVEC cells assessed as inhibition of cell growth incubated for 72 hrs by MTT assay; type: cell-based; method in brief: as §1
GES1 = test: Cytotoxicity against human GES-1 cells assessed as inhibition of cell growth incubated for 72 hrs by MTT assay; type: cell-based; details: GES1, 72 h; method in brief: as §1

Vascular endothelial growth factor receptor 2, sequence (P35968 whole entry): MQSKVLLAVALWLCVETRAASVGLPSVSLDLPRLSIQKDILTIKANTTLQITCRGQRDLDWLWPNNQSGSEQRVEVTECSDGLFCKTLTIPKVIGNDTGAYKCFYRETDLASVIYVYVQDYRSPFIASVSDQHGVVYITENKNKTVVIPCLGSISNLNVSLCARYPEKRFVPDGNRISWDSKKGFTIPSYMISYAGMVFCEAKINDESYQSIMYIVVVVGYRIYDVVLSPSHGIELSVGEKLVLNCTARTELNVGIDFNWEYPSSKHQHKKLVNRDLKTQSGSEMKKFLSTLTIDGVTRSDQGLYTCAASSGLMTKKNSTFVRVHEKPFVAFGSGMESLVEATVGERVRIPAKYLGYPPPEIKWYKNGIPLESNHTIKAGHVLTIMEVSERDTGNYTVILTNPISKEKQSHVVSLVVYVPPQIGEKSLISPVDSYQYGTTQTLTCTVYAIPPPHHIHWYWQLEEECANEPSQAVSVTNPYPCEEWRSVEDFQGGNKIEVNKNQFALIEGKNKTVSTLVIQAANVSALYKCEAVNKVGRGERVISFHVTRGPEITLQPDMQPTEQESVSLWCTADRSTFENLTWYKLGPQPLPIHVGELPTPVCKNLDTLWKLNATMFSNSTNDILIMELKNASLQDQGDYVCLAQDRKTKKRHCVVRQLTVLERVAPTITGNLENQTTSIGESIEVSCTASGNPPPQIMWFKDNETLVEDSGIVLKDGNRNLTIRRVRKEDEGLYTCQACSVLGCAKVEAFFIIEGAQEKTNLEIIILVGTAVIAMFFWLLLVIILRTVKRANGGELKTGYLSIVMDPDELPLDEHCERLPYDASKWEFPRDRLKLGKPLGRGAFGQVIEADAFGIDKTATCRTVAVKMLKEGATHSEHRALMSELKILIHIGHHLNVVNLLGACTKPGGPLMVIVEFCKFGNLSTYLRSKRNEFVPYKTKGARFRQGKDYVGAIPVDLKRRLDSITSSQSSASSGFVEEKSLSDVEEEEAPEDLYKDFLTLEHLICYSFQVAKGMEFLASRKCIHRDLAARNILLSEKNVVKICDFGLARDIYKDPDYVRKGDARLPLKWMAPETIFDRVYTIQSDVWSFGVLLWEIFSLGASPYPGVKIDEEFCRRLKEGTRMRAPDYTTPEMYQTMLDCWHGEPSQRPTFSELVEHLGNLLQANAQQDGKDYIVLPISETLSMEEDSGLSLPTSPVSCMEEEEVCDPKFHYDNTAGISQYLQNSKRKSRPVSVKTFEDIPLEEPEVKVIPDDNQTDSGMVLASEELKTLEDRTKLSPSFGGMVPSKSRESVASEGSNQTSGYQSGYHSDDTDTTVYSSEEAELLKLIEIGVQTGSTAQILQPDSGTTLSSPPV

Compound	IC50 [1]	IC50 (HT-29)	IC50 (A549)	IC50 (HepG2)	IC50 (HGC-27)	IC50 (HUVEC)	IC50 (GES1)
Cc1ccc(NC(=O)Cn2cc(-c3ccc4c(N)n[nH]c4c3)cn2)cc1C(F)(F)F	0.0027 µM	1.54 µM	7.09 µM	4.18 µM	4.98 µM	5.24 µM	6.96 µM
Cc1ccc(NC(=O)Cc2cccc(-c3ccc4c(NC(=O)C5CC5)n[nH]c4c3)c2)cc1C(F)(F)F	–	> 50 µM	20.9 µM	25.5 µM	15.6 µM	> 50 µM	48.5 µM
Cc1ccc(NC(=O)Cn2cc(-c3ccc4c(NC(=O)c5cnn(C)c5)n[nH]c4c3)cn2)cc1C(F)(F)F	0.00073 µM	4.92 µM	3.86 µM	2.61 µM	0.021 µM	4.41 µM	1.67 µM
Cc1ccc(NC(=O)Cc2ccc(-c3ccc4c(NC(=O)C5CC5)n[nH]c4c3)s2)cc1C(F)(F)F	0.012 µM	8.09 µM	0.96 µM	38.1 µM	3.09 µM	5.62 µM	13.9 µM
Nc1n[nH]c2cc(-c3cnn(CC(=O)Nc4cc(C(F)(F)F)ccc4F)c3)ccc12	0.022 µM	7.83 µM	20.5 µM	13.3 µM	15.5 µM	23.9 µM	7.64 µM
Cc1ccc(NC(=O)Cn2cc(-c3ccc4c(NC(=O)C(C)C)n[nH]c4c3)cn2)cc1C(F)(F)F	0.028 µM	0.48 µM	2.48 µM	13.7 µM	0.39 µM	2.43 µM	> 100 µM
Nc1n[nH]c2cc(-c3cnn(CC(=O)Nc4cccc(C(F)(F)F)c4)c3)ccc12	0.0074 µM	3.97 µM	19.5 µM	11.5 µM	10.2 µM	7.25 µM	22.3 µM
CS(=O)(=O)Cc1cccc(Nc2n[nH]c3cc(-c4cnn(CC(=O)Nc5ccc(Cl)c(C(F)(F)F)c5)c4)ccc23)c1	0.143 µM	3.69 µM	7.17 µM	6.54 µM	1.26 µM	7.22 µM	17.7 µM
CCNc1n[nH]c2cc(-c3cnn(CC(=O)Nc4ccc(C)c(C(F)(F)F)c4)c3)ccc12	0.038 µM	8.32 µM	8.48 µM	15.1 µM	1.19 µM	> 50 µM	1.9 µM
Cc1ccc(NC(=O)Cn2nc(C)c(-c3ccc4c(NC(=O)C5CC5)n[nH]c4c3)c2C)cc1C(F)(F)F	0.307 µM	14.7 µM	1.81 µM	27.4 µM	2.79 µM	6.62 µM	11.9 µM
Cc1ccc(NC(=O)Cn2cc(-c3ccc4c(NC(=O)C5CC5)n[nH]c4c3)nn2)cc1C(F)(F)F	–	> 50 µM	> 50 µM	> 50 µM	> 50 µM	< 1 µM	> 100 µM
CNS(=O)(=O)c1cc(Nc2n[nH]c3cc(-c4cnn(CC(=O)Nc5ccc(Cl)c(C(F)(F)F)c5)c4)ccc23)ccc1C	0.407 µM	3.27 µM	1.37 µM	3.83 µM	0.39 µM	1.45 µM	3.37 µM
O=C(Cn1cc(-c2ccc3c(NC(=O)C4CC4)n[nH]c3c2)cn1)Nc1ccc(Cl)c(C(F)(F)F)c1	0.014 µM	1.37 µM	8.55 µM	6.03 µM	1.05 µM	1.07 µM	29.8 µM
Cc1ccc(NC(=O)Cn2cc(-c3ccc4c(NC(=O)c5cccnc5)n[nH]c4c3)cn2)cc1C(F)(F)F	0.0023 µM	7.78 µM	5.34 µM	9.08 µM	1.17 µM	1.75 µM	8.46 µM
Cc1ccc(NC(=O)Cc2ccc(-c3ccc4c(NC(=O)C5CC5)n[nH]c4c3)cc2)cc1C(F)(F)F	–	44.7 µM	45.1 µM	> 50 µM	33.7 µM	> 100 µM	> 100 µM
Cc1ccc(NC(=O)Cn2cc(-c3ccc4c(NC(=O)C5CC5)n[nH]c4c3)c(C)n2)cc1C(F)(F)F	0.027 µM	7.03 µM	1.65 µM	20.4 µM	0.65 µM	4.92 µM	3.09 µM
Cc1ccc(NC(=O)Cn2cc(-c3ccc4c(NCC5CC5)n[nH]c4c3)cn2)cc1C(F)(F)F	0.06 µM	11 µM	9.88 µM	22.3 µM	1.22 µM	17.9 µM	12 µM
Cc1ccc(NC(=O)Cn2cc(-c3ccc4c(NC(=O)C5CC5)n[nH]c4c3)cn2)cc1C(F)(F)F	0.0014 µM	1.01 µM	2.16 µM	2.51 µM	0.63 µM	0.95 µM	4.24 µM
Cc1ccc(NC(=O)Cn2cc(-c3ccc4c(NC(=O)C5CCCC5)n[nH]c4c3)cn2)cc1C(F)(F)F	0.015 µM	0.19 µM	1.58 µM	8.34 µM	0.5 µM	1.49 µM	0.75 µM
O=C(Cn1cc(-c2ccc3c(Nc4cccnc4)n[nH]c3c2)cn1)Nc1ccc(Cl)c(C(F)(F)F)c1	0.892 µM	5.21 µM	7.96 µM	5.63 µM	3.65 µM	8.04 µM	12.8 µM
Cn1cc(Nc2n[nH]c3cc(-c4cnn(CC(=O)Nc5ccc(Cl)c(C(F)(F)F)c5)c4)ccc23)cn1	0.22 µM	9.17 µM	12.1 µM	10.4 µM	12.5 µM	4.03 µM	13.3 µM
Nc1n[nH]c2cc(-c3cnn(CC(=O)Nc4ccc(Cl)c(C(F)(F)F)c4)c3)ccc12	0.012 µM	3.57 µM	12.5 µM	7.71 µM	7.68 µM	6.84 µM	12 µM
Cn1cc2ccc(Nc3n[nH]c4cc(-c5cnn(CC(=O)Nc6ccc(Cl)c(C(F)(F)F)c6)c5)ccc34)cc2n1	0.249 µM	6.11 µM	4.72 µM	4.32 µM	5.03 µM	6.4 µM	10 µM
O=C(Cn1cc(-c2ccc3c(NC(=O)C4CC4)n[nH]c3c2)cn1)Nc1cc(C(F)(F)F)ccc1F	0.012 µM	5.06 µM	8.82 µM	5.61 µM	3.73 µM	5.26 µM	25 µM
Cc1ccc(NC(=O)Cn2cc(-c3ccc4c(NC(=O)C5CCN(C)CC5)n[nH]c4c3)cn2)cc1C(F)(F)F	0.011 µM	1.79 µM	5.28 µM	15.3 µM	0.16 µM	53.9 µM	5.31 µM
